These results are taken from publication PMC9298613 (Journal of Food and Drug Analysis, 2018).

Data set [1] in a line: Pharmacokinetics of APZ in rat plasma. The format is in vivo, Wistar rats.
Another data set deals with CYP2D6. Nature of the data set: Western blot of hepatic CYP2D6 protein expression. Format: in vivo, Wistar rats. To be noted: for Reduction of CYP2D6 protein: rat received SA, compared with rats received APZ alone. In outline: (§1)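 Wistar rats (190–210 g, n = 6/group), food withheld 12 h beforehand. Antipsychotic test compound 3 mg/kg p.o. once on day 15 or daily for 15 days; controls given oral saline for 15 days. After ether euthanasia, liver excised. 25 μg hepatic protein run on 10% SDS gel, transferred to PVDF, primary antibody overnight at 4 °C, HRP secondary 60 min. Chemiluminescence, densitometry, β-actin also probed. Mean ± SD, ANOVA/Dunnett.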
A general note: In western blotting, separated proteins are transferred to a membrane and probed.

For data set [2] the following is noted: at steady state; cited from earlier work.
The next data set deals with CYP3A2. Briefly: Western blot of hepatic CYP3A2 protein expression. The format is in vivo, Wistar rats. To be noted: for Reduction of CYP3A2 protein: rat received SA, compared with rats received APZ alone. In outline:
as §1

The test system of a further data set is CYP3A2 and CYP2D6. Nature of the data set: Hepatic CYP3A2 and CYP2D6 protein expression, summary statements. Format: in vivo, Wistar rats. To be noted: APZ after single or multiple dosing. The essentials: as §1
Where [3] appears, read: APZ 3 mg/kg p.o. daily for 15 days (multiple doses), with or without SA 20 mg/kg p.o. for 15 days, mean ± SD, n = 6.
The mark [4] stands for this setting: Wistar, rat, plasma, po, 3 mg/kg.
The mark [5] stands for this setting: multiple dose of APZ 3 mg/kg p.o. 15 days, compared to normal controls, p < 0.05.
Where [6] appears, read: single dose of APZ 3 mg/kg p.o., liver, compared with normal controls, p <0.05.
[7] abbreviates: administration of SA, in contrast to rats treated with multiple doses of APZ, p <0.05.
[8] abbreviates: animals treated with SA for 15 days, compared to rats treated with a single dose of APZ.

For `O=C1CCc2ccc(OCCCCN3CCN(c4cccc(Cl)c4Cl)CC3)cc2N1` [APZ, 7-[4-[4-(2,3-dichlorophenyl)-1-piperazinyl]butoxy]-3,4-dihydrocarbostyril], in data set [1] (setting [3]), the “AUMC 0-∞” value turned out to be 3443.83 ± 234.17 ng/ml × h^^2, the CL came to 2.28 ± 0.09 mL/h/kg, the Ke is 0.04 ± 0.005 h⁻¹ and the Vd was found to be 0.06501 ± 0.00653 L/kg. Also, in data set [1] (setting [4]), the time of peak concentration (Tmax) came out at 8 h and the k el is 1.11e-05 s⁻¹. In addition, in data set [1] (Wistar, rat, plasma, po, 3 mg/kg, AUC 0-t, APZ 3 mg/kg p.o. daily for 15 days (multiple doses), with or without SA 20 mg/kg p.o. for 15 days, mean ± SD, n = 6), the AUC(0-t) came out at 122 ± 3.45 ng·h/mL. For the same compound, the area under the curve AUC(0-inf) in data set [1] (Wistar, rat, plasma, po, 3 mg/kg, AUC 0-∞, APZ 3 mg/kg p.o. daily for 15 days (multiple doses), with or without SA 20 mg/kg p.o. for 15 days, mean ± SD, n = 6) stood at 132 ± 4.85 ng·h/mL. Further, in data set [1] (Wistar, rat, plasma, po, 3 mg/kg, Cmax, APZ 3 mg/kg p.o. daily for 15 days (multiple doses), with or without SA 20 mg/kg p.o. for 15 days, mean ± SD, n = 6), the Cmax came out at 7.08 ± 0.89 ng/mL. Besides, the mean residence time MRT inf in data set [1] (Wistar, rat, plasma, po, 3 mg/kg, MRT 0-∞, APZ 3 mg/kg p.o. daily for 15 days (multiple doses), with or without SA 20 mg/kg p.o. for 15 days, mean ± SD, n = 6) stood at 26.1 ± 1.01 h. In data set [1] (Wistar, rat, plasma, po, 3 mg/kg, T1/2, APZ 3 mg/kg p.o. daily for 15 days (multiple doses), with or without SA 20 mg/kg p.o. for 15 days, mean ± SD, n = 6), the half-life is 19.8 ± 2.52 h. In addition, the “Enhancement in liver expression of CYP2D6” value with CYP2D6 (setting [5]) was 91.17%. In addition, the “Increase in CYP2D6 expression” value with CYP2D6 (setting [6]) is on record as 82%. Besides, the “APZ converted to the major metabolite DAPZ” value in data set [2] is reported as “about 40%”. The “Enhancement in liver expression of CYP3A2” value in the data set on CYP3A2 (setting [5]) is reported as 135.29%. For the same compound, the “Enhancement in CYP3A2 protein expression” value in the data set on CYP3A2 (setting [6]) was 90%. Also, the “Increases in CYP3A2 and CYP2D6 expressions in hepatic tissues” value in the data set on CYP3A2 and CYP2D6 is 2–3 folds.
`COc1cc(C=CC(=O)O)cc(OC)c1O` [SA, 3,5-dimethoxy-4-hydroxycinnamic acid]: the “Change in T1/2 of APZ on co-administration of SA (in words)” value in data set [1] (APZ single dose, SA 20 mg/kg p.o. for 15 days, compared with APZ alone) is on record as “without a significant change”. Moreover, in the data set with CYP2D6 (setting [7]), the “Reduction in hepatic expression of CYP2D6” value stood at 65.76%. The “Reduction of CYP2D6 hepatic protein” value with CYP2D6 (setting [8]) is listed as 34.06%. The “Reduction of CYP2D6 protein” value in the data set with CYP2D6 (multiple dose study, p <0.05) is listed as 71.15%; in the data set on CYP2D6 (single dose study, p <0.05), 53.84%. Moreover, the “Reduction in hepatic expression of CYP3A2” value in the data set on CYP3A2 (setting [7]) is given as 54.68%. The “Reduction of CYP3A2 hepatic protein” value in the data set on CYP3A2 (setting [8]) came to 31.57%. Further, the “Reduction of CYP3A2 protein” value is 73.75% with CYP3A2 (multiple dose study, p <0.05) and 50.52% with CYP3A2 (single dose study, p <0.05).

One may read the Tmax as the time at which the peak concentration occurs. The AUC(0-t) is the area under the concentration-time curve up to a stated or last time point. A low value points to less exposure. The term AUC(0-inf) denotes total exposure, with the tail of the curve extrapolated. In general, Cmax refers to the peak of the concentration-time curve. As usually defined, the MRT inf is a mean duration of stay, worked out from the concentration-time curve. A word on the half-life: it is the time in which the quantity being followed falls by half. A lower half-life goes with fast loss.
